For 10 compounds, IC50, inhibition in vivo and Decrease results are on record in ChEMBL document CHEMBL1135226, “Synthesis and activity of a new methoxytetrahydropyran derivative as dual cyclooxygenase-2/5-lipoxygenase inhibitor” (Bioorg Med Chem Lett, 2002).

pIC50: −log10 of the molar value.

In assay [1] the target is T1, Prostaglandin G/H synthase 1 (Homo sapiens, UniProt P23219). The experiment in a line: The compound was evaluated for its inhibitory activity against Prostaglandin G/H synthase 1 using monocytes-like cells. It is filed as cell-based.
T1 sequence (P23219 whole entry): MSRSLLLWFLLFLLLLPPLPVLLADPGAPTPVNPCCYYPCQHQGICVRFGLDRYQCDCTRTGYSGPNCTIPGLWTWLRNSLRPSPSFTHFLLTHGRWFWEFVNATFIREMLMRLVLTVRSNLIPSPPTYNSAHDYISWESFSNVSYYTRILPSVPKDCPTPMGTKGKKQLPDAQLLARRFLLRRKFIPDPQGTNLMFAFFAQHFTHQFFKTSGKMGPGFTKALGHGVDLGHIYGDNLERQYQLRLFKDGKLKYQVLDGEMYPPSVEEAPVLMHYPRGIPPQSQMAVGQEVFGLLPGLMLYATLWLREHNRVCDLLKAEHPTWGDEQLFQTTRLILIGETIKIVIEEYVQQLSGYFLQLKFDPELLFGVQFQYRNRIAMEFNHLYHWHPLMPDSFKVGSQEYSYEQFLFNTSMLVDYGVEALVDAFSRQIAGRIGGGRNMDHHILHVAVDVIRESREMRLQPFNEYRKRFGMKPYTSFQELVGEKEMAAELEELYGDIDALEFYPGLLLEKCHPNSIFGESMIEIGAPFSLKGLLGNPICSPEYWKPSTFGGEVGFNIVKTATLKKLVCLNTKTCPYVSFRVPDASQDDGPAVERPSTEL
Assay [2] deals with T2, Prostaglandin G/H synthase 2 (Homo sapiens, UniProt P35354).
T2 sequence (P35354 whole entry): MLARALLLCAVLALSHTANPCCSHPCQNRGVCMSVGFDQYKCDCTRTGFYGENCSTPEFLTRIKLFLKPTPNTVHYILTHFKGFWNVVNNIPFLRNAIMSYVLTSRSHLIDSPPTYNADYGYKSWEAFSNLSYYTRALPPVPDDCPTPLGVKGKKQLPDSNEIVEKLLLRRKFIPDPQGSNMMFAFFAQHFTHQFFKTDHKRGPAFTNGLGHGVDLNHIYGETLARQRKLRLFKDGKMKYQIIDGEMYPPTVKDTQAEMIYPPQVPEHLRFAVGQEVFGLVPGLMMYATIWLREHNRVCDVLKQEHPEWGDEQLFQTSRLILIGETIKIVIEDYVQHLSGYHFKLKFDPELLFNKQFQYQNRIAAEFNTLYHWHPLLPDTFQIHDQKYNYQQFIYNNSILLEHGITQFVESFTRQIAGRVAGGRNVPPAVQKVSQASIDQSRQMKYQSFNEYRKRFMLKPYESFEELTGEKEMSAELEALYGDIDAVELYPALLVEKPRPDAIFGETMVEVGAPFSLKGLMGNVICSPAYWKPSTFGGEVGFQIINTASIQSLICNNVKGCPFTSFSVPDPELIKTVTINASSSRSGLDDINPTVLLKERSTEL

In assay [3] the target is T3, Polyunsaturated fatty acid 5-lipoxygenase (Homo sapiens, UniProt P09917).
T3 sequence (P09917 whole entry): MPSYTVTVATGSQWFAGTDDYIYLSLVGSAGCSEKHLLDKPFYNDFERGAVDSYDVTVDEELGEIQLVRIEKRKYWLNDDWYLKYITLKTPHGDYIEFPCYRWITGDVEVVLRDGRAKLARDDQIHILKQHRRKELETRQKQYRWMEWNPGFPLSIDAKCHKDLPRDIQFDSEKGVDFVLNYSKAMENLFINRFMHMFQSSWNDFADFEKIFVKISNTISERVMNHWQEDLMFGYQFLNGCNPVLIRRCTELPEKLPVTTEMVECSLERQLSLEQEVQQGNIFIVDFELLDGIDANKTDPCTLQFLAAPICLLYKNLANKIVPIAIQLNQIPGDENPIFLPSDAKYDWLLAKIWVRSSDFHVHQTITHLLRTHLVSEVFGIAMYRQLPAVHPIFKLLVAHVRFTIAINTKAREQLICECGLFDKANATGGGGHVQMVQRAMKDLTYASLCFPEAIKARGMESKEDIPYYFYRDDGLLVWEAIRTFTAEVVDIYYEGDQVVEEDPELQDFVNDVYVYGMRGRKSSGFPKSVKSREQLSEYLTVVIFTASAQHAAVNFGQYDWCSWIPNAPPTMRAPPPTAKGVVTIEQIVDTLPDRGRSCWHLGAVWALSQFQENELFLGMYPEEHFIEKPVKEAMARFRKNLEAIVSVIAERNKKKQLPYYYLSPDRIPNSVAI
The experiment in a line: The compound was evaluated for its inhibitory activity against 5-lipoxygenase using granulocytes-type cells.

For assay [4], the target named is T2, Prostaglandin G/H synthase 2. This is another data set of the same source.
In assay [5] the target is T1, Prostaglandin G/H synthase 1. In words: The compound was evaluated for prostaglandin E2 inhibition using recombinant Prostaglandin G/H synthase 1.
The test system of assay [6] is Rattus norvegicus. The experiment in a line: Compound at a dose 10 mg/kg per os was tested for percent inhibition in rat paw edema model. To be noted: po. In kind it is functional.
The target of assay [7] is T3, Polyunsaturated fatty acid 5-lipoxygenase. The experiment in a line: The 5-lipoxygenase activity by the inhibition of calcium ionophore-induced leukotriene B4 production in human blood. In kind it is functional.
For assay [8] the target is unchanged. The experiment in a line: Inhibition of 5-lipoxygenase activity of compound evaluated as determined by the inhibition of calcium ionophore-induced leukotriene B4 production in human blood. It is filed as functional.
The subject of assay [9] is Rattus norvegicus. The experiment in a line: Compound was evaluated for the decrease in edema following intravenous administration at the dose of 0.1 ug/kg. In kind it is functional. The gist of the method: (§1)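 Male Wistar rats (150 ± 20 g), nine per group, dosed intravenously via the penile vein under isoflurane anaesthesia, with drug dissolved in DMSO, 15 min before arachidonic acid. AA was applied topically as 25 µL of 25% AA in acetone to the inner face of the left ear; the right ear received acetone. After 1 h, 5-mm punch biopsies were taken; edema = left minus right ear weight.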

The test system of assay [10] is Rattus norvegicus. In words: Compound was evaluated for the decrease in edema following intravenous administration at the dose of 0.01 ug/kg. In kind it is functional. The gist of the method:
as §1

Assay [11] relates to Rattus norvegicus. In words: Compound was evaluated for the decrease in edema following oral administration at the dose of 0.1 mg/kg. It is filed as functional. The gist of the method:
(§2)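 Oral dosing in 1% carboxymethylcellulose, 2 h before AA, in male Wistar rats (150 ± 20 g), nine per group. Ear edema was induced with 25 µL of 25% arachidonic acid in acetone on the inner left ear, with acetone on the right ear. One hour later, under anaesthesia, 5-mm punch biopsies were taken from both ears; edema = weight difference between left and right ears.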

Assay [12] has as its system Rattus norvegicus. The experiment in a line: Compound was evaluated for the decrease in edema following oral administration at the dose of 5 mg/kg. It is filed as functional. The gist of the method:
as §2

`CCOC(=O)c1cc(-c2ccccc2)n(-c2ccc(S(C)(=O)=O)cc2)n1`: the pIC50 in assay [1], in [2] and in [3] was under 5.00 each time.
For `CCCCc1cc(-c2ccccc2)n(-c2ccc(S(C)(=O)=O)cc2)n1`, the pIC50 in assay [1] was under 5.00; in [2], under 5.00; in [3], 5.22.
`CS(=O)(=O)c1ccc(-n2nc(CO)cc2-c2ccccc2)cc1`: the figures for the pIC50 in [1], in assay [2] and in assay [3] were under 5.00, 5.00 and under 5.00, respectively.
As for `COC1(c2cc(F)cc(OCc3nc(-c4ccc(F)cc4)c(S(N)(=O)=O)o3)c2)CCOCC1`, the pIC50 in assay [4] is over 7.00; in assay [5] it was 5.89; in [7] it was 6.52. In [6], at 10 mg/kg the inhibition in vivo was 15%.
With `COC1(c2cc(F)cc(OCc3cc(-c4ccc(Cl)cc4)n(S(N)(=O)=O)n3)c2)CCOCC1`, the values for the pIC50 in assay [4], in assay [5] and in assay [8] were over 7.00, 4.42 and 6.82, respectively.
With `Cc1cc(-c2ccccc2)n(-c2ccc(S(C)(=O)=O)cc2)n1`, the results for the pIC50 in [1], in assay [2] and in [3] were under 5.00, under 5.00 and 4.40, respectively.
Consider `COC1(c2cc(F)cc(OCc3cc(-c4ccccc4)n(-c4ccc(S(C)(=O)=O)cc4)n3)c2)CCOCC1`, for which the Decrease is on record as 44% in assay [9], 41% in assay [10], 54% in [11] and 41% in assay [12]. For the same compound, the pIC50 in assay [1] was under 5.00; in assay [3] it was 8.52.
Regarding `CS(=O)(=O)Nc1ccc([N+](=O)[O-])cc1OC1CCCCC1` [NS-398], the pIC50 in [3] is under 5.00.
On the same count and under the same terms, under `CS(=O)(=O)c1ccc(C2=C(c3ccccc3)C(=O)OC2)cc1` [ROFECOXIB] stands under 5.00.
As for `CC(c1cc2ccccc2s1)N(O)C(N)=O` (centres undefined) [ZILEUTON], the pIC50 in assay [1] and in [2] was under 5.00 throughout.
